Test results taken from ChEMBL document CHEMBL3616442, “Unconventional Knoevenagel-type indoles: Synthesis and cell-based studies for the identification of pro-apoptotic agents” (Eur J Med Chem, 2015).

What was measured:
[1] = tested on: CAKI-1; test: Growth inhibition of human CAKI-1 cells after 48 hrs by sulforhodamine B assay; type: functional; conditions: CAKI-1, 48 h
How it was run: (§1)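 NCI 60-cell-line screen. Compounds tested at five 10-fold dilutions from 10^-4 to 10^-8 M. Cells exposed for the last 48 h of a 72 h incubation, growth estimated by sulforhodamine B protein assay. GI50 is the concentration giving 50% growth inhibition. Values beyond the tested range are expressed as greater or lesser than the extreme concentration.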

[2] = tested on: OVCAR-4; test: Growth inhibition of human OVCAR4 cells after 48 hrs by sulforhodamine B assay; type: functional; conditions: OVCAR-4, 48 h; how it was run: as §1
[3] = tested on: HCT-116; test: Growth inhibition of human HCT116 cells after 48 hrs by sulforhodamine B assay; type: functional; conditions: HCT-116, 48 h; how it was run: as §1
[4] = tested on: MT4; test: Antiproliferative activity against human MT4 cells after 96 hrs by MTT assay; type: functional, cell-based; conditions: MT4, 96 h
How it was run: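 Exponentially growing MT-4 cells (CD4+ human T-cells carrying integrated HTLV-1 genome), seeded at 1×10^5 cells/mL in RPMI-1640 with 10% FCS and antibiotics. Serial dilutions of compound (DMSO stock 100 mM, diluted in medium), 37 °C, 5% CO₂, 96 h. Viability read by MTT. 50% inhibition versus untreated controls by linear regression. Mean ± SD of three independent determinations.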

[5] = tested on: M14; test: Growth inhibition of human M14 cells after 48 hrs by sulforhodamine B assay; type: functional; conditions: M14, 48 h; how it was run: as §1
[6] = tested on: MDA-MB-435; test: Growth inhibition of human MDA-MB-435 cells after 48 hrs by sulforhodamine B assay; type: functional; conditions: MDA-MB-435, 48 h; how it was run: as §1
[7] = tested on: NCI-H322M; test: Growth inhibition of human NCI-H322M cells after 48 hrs by sulforhodamine B assay; type: functional; how it was run: as §1
[8] = Growth inhibition of human RPMI8226 cells after 48 hrs by sulforhodamine B assay; type: functional; conditions: RPMI-8226, 48 h
[9] = tested on: SK-MEL-2; test: Growth inhibition of human SK-MEL-2 cells after 48 hrs by sulforhodamine B assay; type: functional; conditions: SK-MEL-2, 48 h
[10] = tested on: MDA-MB-231; test: Growth inhibition of human MDA-MB-231 cells after 48 hrs by sulforhodamine B assay; type: functional; conditions: MDA-MB-231, 48 h; how it was run: as §1
[11] = tested on: HT-29; test: Growth inhibition of human HT-29 cells after 48 hrs by sulforhodamine B assay; type: functional; conditions: HT-29, 48 h; how it was run: as §1
[12] = Growth inhibition of human HOP92 cells after 48 hrs by sulforhodamine B assay; type: functional; conditions: HOP-92, 48 h; how it was run: as §1
[13] = tested on: SF-268; test: Growth inhibition of human SF268 cells after 48 hrs by sulforhodamine B assay; type: functional; conditions: SF-268, 48 h
[14] = tested on: OVCAR-5; test: Growth inhibition of human OVCAR5 cells after 48 hrs by sulforhodamine B assay; type: functional; conditions: OVCAR-5, 48 h
[15] = tested on: SW-620; test: Growth inhibition of human SW620 cells after 48 hrs by sulforhodamine B assay; type: functional; conditions: SW-620, 48 h
[16] = Growth inhibition of human MOLT4 cells after 48 hrs by sulforhodamine B assay; type: functional; conditions: MOLT-4, 48 h; how it was run: as §1
[17] = tested on: SNB-19; test: Growth inhibition of human SNB19 cells after 48 hrs by sulforhodamine B assay; type: functional; conditions: SNB-19, 48 h
[18] = tested on: PC-3; test: Growth inhibition of human PC3 cells after 48 hrs by sulforhodamine B assay; type: functional; conditions: PC-3, 48 h
[19] = Growth inhibition of human BT549 cells after 48 hrs by sulforhodamine B assay; type: functional; conditions: BT-549, 48 h; how it was run: as §1
[20] = tested on: HOP-62; test: Growth inhibition of human HOP62 cells after 48 hrs by sulforhodamine B assay; type: functional; conditions: HOP-62, 48 h; how it was run: as §1
[21] = tested on: UO-31; test: Growth inhibition of human UO31 cells after 48 hrs by sulforhodamine B assay; type: functional; conditions: UO-31, 48 h
[22] = tested on: MCF7; test: Growth inhibition of human MCF7 cells after 48 hrs by sulforhodamine B assay; type: functional; conditions: MCF7, 48 h; how it was run: as §1
[23] = tested on: DU-145; test: Growth inhibition of human DU145 cells after 48 hrs by sulforhodamine B assay; type: functional; conditions: DU-145, 48 h; how it was run: as §1
[24] = tested on: NCI-H522; test: Growth inhibition of human NCI-H522 cells after 48 hrs by sulforhodamine B assay; type: functional; conditions: NCI-H522, 48 h; how it was run: as §1
[25] = tested on: K562; test: Growth inhibition of human K562 cells after 48 hrs by sulforhodamine B assay; type: functional; conditions: K562, 48 h; how it was run: as §1
[26] = Growth inhibition of human NCI-ADR-RES cells after 48 hrs by sulforhodamine B assay; type: functional; how it was run: as §1
[27] = tested on: NCI-H460; test: Growth inhibition of human NCI-H460 cells after 48 hrs by sulforhodamine B assay; type: functional; conditions: NCI-H460, 48 h; how it was run: as §1
[28] = tested on: MDA-MB-468; test: Growth inhibition of human MDA-MB-468 cells after 48 hrs by sulforhodamine B assay; type: functional; conditions: MDA-MB-468, 48 h; how it was run: as §1
[29] = Growth inhibition of human LOXIMVI cells after 48 hrs by sulforhodamine B assay; type: functional; conditions: LOX IMVI; how it was run: as §1
[30] = tested on: SK-OV-3; test: Growth inhibition of human SKOV3 cells after 48 hrs by sulforhodamine B assay; type: functional; conditions: SK-OV-3, 48 h
[31] = Growth inhibition of human SF295 cells after 48 hrs by sulforhodamine B assay; type: functional; conditions: SF-295, 48 h
[32] = Growth inhibition of human COLO205 cells after 48 hrs by sulforhodamine B assay; type: functional; conditions: COLO 205, 48 h; how it was run: as §1
[33] = tested on: SK-MEL-28; test: Growth inhibition of human SK-MEL-28 cells after 48 hrs by sulforhodamine B assay; type: functional; conditions: SK-MEL-28, 48 h
[34] = tested on: T47D; test: Growth inhibition of human T47D cells after 48 hrs by sulforhodamine B assay; type: functional
[35] = tested on: KM12; test: Growth inhibition of human KM12 cells after 48 hrs by sulforhodamine B assay; type: functional; conditions: KM12, 48 h; how it was run: as §1
[36] = tested on: U-251; test: Growth inhibition of human U251 cells after 48 hrs by sulforhodamine B assay; type: functional; conditions: U-251, 48 h
[37] = tested on: ACHN; test: Growth inhibition of human ACHN cells after 48 hrs by sulforhodamine B assay; type: functional; how it was run: as §1
[38] = tested on: Malme-3M; test: Growth inhibition of human MALME-3M cells after 48 hrs by sulforhodamine B assay; type: functional; how it was run: as §1
[39] = tested on: SR; test: Growth inhibition of human SR cells after 48 hrs by sulforhodamine B assay; type: functional
[40] = tested on: HL-60(TB); test: Growth inhibition of human HL-60(TB) cells after 48 hrs by sulforhodamine B assay; type: functional; conditions: HL-60, 48 h
How it was run: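 NCI 60-cell-line screen, HL-60(TB) included. Compound given at five 10-fold dilutions from 10^-4 to 10^-8 M. Cells exposed for the last 48 h of a 72 h incubation. Growth or viability estimated by sulforhodamine B protein assay. GI50 is the concentration giving 50% growth inhibition. Values outside the tested range are reported as greater or less than the highest or lowest concentration.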

[41] = tested on: NCI-H23; test: Growth inhibition of human NCI-H23 cells after 48 hrs by sulforhodamine B assay; type: functional; conditions: NCI-H23, 48 h; how it was run: as §1
[42] = tested on: SN12C; test: Growth inhibition of human SN12C cells after 48 hrs by sulforhodamine B assay; type: functional
[43] = Growth inhibition of human EKVX cells after 48 hrs by sulforhodamine B assay; type: functional; how it was run: as §1

For `COc1ccc(-c2[nH]c3ccc(OC)cc3c2/C=C(\C#N)S(=O)(=O)c2ccccc2)cc1`, the GI50 [1] was 4200 nM, the GI50 [2] was 2100 nM and the GI50 [3] was 539 nM. It also gave an EC50 [4] of 200 nM, a GI50 [5] of 500 nM and a GI50 [6] of 276 nM. For the same molecule, the GI50 [7] was 4300 nM, the GI50 [8] was 1300 nM and the GI50 [9] was 9000 nM. For the same molecule, the GI50 [10] was 1400 nM, the GI50 [11] was 435 nM and the GI50 [12] was 698 nM. It also gave a GI50 [13] of 1600 nM, a GI50 [14] of 4600 nM and a GI50 [15] of 540 nM. It also gave a GI50 [16] of 765 nM, a GI50 [17] of 3200 nM and a GI50 [18] of 534 nM. It also gave a GI50 [19] of 4800 nM, a GI50 [20] of 3100 nM and a GI50 [21] of 3100 nM. The GI50 [22] was 851 nM, the GI50 [23] was 875 nM and the GI50 [24] was 1700 nM. The GI50 [25] was 508 nM, the GI50 [26] was 494 nM and the GI50 [27] was 687 nM. It also gave a GI50 [28] of 1300 nM, a GI50 [29] of 1200 nM and a GI50 [30] of 901 nM. It also gave a GI50 [31] of 760 nM, a GI50 [32] of 396 nM and a GI50 [33] of 787 nM. The GI50 [34] was 905 nM, the GI50 [35] was 654 nM and the GI50 [36] was 563 nM. The GI50 [37] was 1800 nM, the GI50 [38] was 3200 nM and the GI50 [39] was 305 nM. It also gave a GI50 [40] of 899 nM, a GI50 [41] of 946 nM and a GI50 [42] of 2300 nM. It also gave a GI50 [43] of 3300 nM.
